From ChEMBL document CHEMBL2203101, “Molecular hybridization of bioactives: synthesis and antitubercular evaluation of novel dibenzofuran embodied homoisoflavonoids via Baylis-Hillman reaction” (Bioorg Med Chem Lett, 2012)
≈ marks a conversion by molar mass, not a printed value.

Experiments:
[1] = Lipophilicity, log P of the compound; format: physicochemical; settings: octanol/water
[2] = test system: Mycobacterium tuberculosis; experiment: Antimycobacterial activity against Mycobacterium tuberculosis H37Rv ATCC 27294 after 28 days by agar dilution method; format: functional; settings: H37Rv ATCC 27294, 672 h
Summary of the method: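 Compounds and reference drugs were tenfold serially diluted into Middlebrook 7H11 agar with OADC supplement. The inoculum came from fresh 7H11/OADC slants, was adjusted to 1 mg/mL (wet weight) in 0.05% Tween 80 saline, and was diluted 10^-2 to give 10^7 cfu/mL. Bacterial suspension was spotted onto the drug-containing agar tubes, incubated at 37 C, and final readings were taken after 28 days.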

SMILES	logP [1]	MIC [2] [µg/mL]
COc1cccc2c1OC/C(=C\c1ccc3oc4ccccc4c3c1)C2=O	3.56	25 (≈ 70.2 µM)
CC(C)(C)c1ccc2c(c1)C(=O)/C(=C/c1ccc3oc4ccccc4c3c1)CO2	5.39	25 (≈ 65.4 µM)
O=C1/C(=C/c2ccc3oc4ccccc4c3c2)COc2ccc(F)cc21	3.84	12.5 (≈ 36.3 µM)
O=C1/C(=C/c2ccc3oc4ccccc4c3c2)COc2ccc(Br)cc21	4.51	12.5 (≈ 30.8 µM)
O=C1/C(=C/c2ccc3oc4ccccc4c3c2)COc2ccc3ccccc3c21	4.68	25 (≈ 66.4 µM)
O=C1/C(=C/c2ccc3oc4ccccc4c3c2)COc2c1ccc1ccccc21	4.68	25 (≈ 66.4 µM)
O=C1/C(=C/c2ccc3oc4ccccc4c3c2)COc2ccc3oc4ccccc4c3c21	4.35	25 (≈ 60 µM)
O=C1/C(=C/c2ccc3oc4ccccc4c3c2)COc2ccc3[nH]c4ccccc4c3c21	4.38	25 (≈ 60.2 µM)
O=C1/C(=C/c2ccc3oc4ccccc4c3c2)COc2ccccc21	3.69	25 (≈ 76.6 µM)
COc1ccc2c(c1)C(=O)/C(=C/c1ccc3oc4ccccc4c3c1)CO2	3.56	25 (≈ 70.2 µM)
Cc1ccc2c(c1)C(=O)/C(=C/c1ccc3oc4ccccc4c3c1)CO2	4.17	25 (≈ 73.4 µM)
CC[C@@H](CO)NCCN[C@@H](CC)CO [ETHAMBUTOL]		3.13 (≈ 15.3 µM)
NNC(=O)c1ccncc1 [ISONIAZID]		0.1 (≈ 0.729 µM)
NC(=O)c1cnccn1 [PYRAZINAMIDE]		50 (≈ 406 µM)
